The results in this text go back to the EternaBench riboswitch data.

The test system of the data set is MS2 coat protein. The data set is described as follows: apparent Kd, MS2 coat protein; higher = weaker binding; RNA-MaP array. The procedure, abridged: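 On an Illumina sequencing chip, sequenced DNA templates served for transcription of the designed RNAs, which were then bound at room temperature by fluorescently labeled MS2 coat protein at 1.5 nM to 3 μM, with or without input ligand. Apparent Kd is the median of the fits to each cluster's binding curve. Only designs measured on at least 10 clusters were kept.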

Where [1] appears, read: designed as: OFF switch for flavin mononucleotide, no ligand.
The mark [2] stands for this setting: ligand present: flavin mononucleotide, designed as: OFF switch for flavin mononucleotide.
[3] abbreviates: designed as: ON switch for flavin mononucleotide, no ligand.
Setting [4] is: ligand present: flavin mononucleotide, designed as: ON switch for flavin mononucleotide.

Consider “GGAAGCUCCUUGAGACAUGAGGAUCACCCAUGUGCCAUUCCGAGAAGGUAGACUGGACGAGAGGCUAAGGAUAUCGGCGCGCUC”, for which the apparent Kd – broadly, a dissociation constant that holds for the conditions of the assay – under setting [1] stood at 16.7 nM and the “apparent Kd” value under setting [2] was found to be 15.6 nM.

Turning to “CCCAAAGACACAUGAGGAUCACCCAUGUUCCGCAAACAAUUGGAGGAUAUGAAGGAACGCAGCAAACAGAAGGCCAUAAAUAGC”, the “apparent Kd” value was found to be 16.8 nM under setting [3] and 9.67 nM under setting [4].

For the sequence “UCCACACGUCAGAAGGAUGUAUCUACAAUUUUCAUAGGAUAUGACCAUGGAGAUGAUUCCACAUGAGGAUCACCCAUGUCUGCU”, the “apparent Kd” value worked out at 288 nM under setting [1] and 239 nM under setting [2].

As to “AAAACAUGAGGAUCACCCAUGUCCAAAUAAAUACACGGAACUAGAAGGGAAAAUCGAAAUUAAUAUCAGGAUAUAGGCAAAGCA”, the “apparent Kd” value by setting is: under setting [3], 53 nM; under setting [4], 42.2 nM.

Regarding “UAUUCUGACACAGAUACCAGUCAAUUCCGUGGCAAGUGCUACAUGAGGAUCACCCAUGUCGACCCUUGGCAGCUGAAGAGAUACA”, the “apparent Kd” value (designed as: OFF switch for theophylline, no ligand) is 12.1 nM and the “apparent Kd” value (ligand present: theophylline, designed as: OFF switch for theophylline) was 14.1 nM.

Turning to “AUAUUUUCAGGAUAUCAACUUCACUACAUGAGGAUCACCCAUGUCCUCUAUUGUUUACUGUGAGAAGGGAAAGAGA”, the “apparent Kd” value reads like this: under setting [1], 1010 nM; under setting [2], 507 nM.

Turning to “GGGACCGCAGCGUCAUACAUGAGGAUCACCCAUGUUUUACUAAGAAGGAUUAGGAAAGUAAGCUAAUAGGAUAUUACAAGGACA”, the “apparent Kd” value runs as follows: under setting [1], 22.4 nM; under setting [2], 15.6 nM.

Turning to “UGACCGUUAAUAGGAUAUGUUCUCUUCCACAUGAGGAUCACCCAUGUAAACUAUUGUGAAACUGGACAGAAGGAUUAAACAUUG”, the “apparent Kd” value is, setting by setting: under setting [1], 17.1 nM; under setting [2], 14.1 nM.

Take “UAGGAUCAAGUAGGAUAUGUAGAACGGCUUUGUACAGAAGGACUAGUACAUGAGGAUCACCCAUGUUAGGGUACCUCUAAGGCA”: the “apparent Kd” value under setting [2] is 198 nM.

Turning to “GUUACCAUGUCGGCCGCCACUAACAAGGUUAUGGCAAGUCUACACGACAUGAGGAUCACCCAUGUUAGGACCGGGACCCAUACCC”, the “apparent Kd” value (designed as: OFF switch for tryptophan, no ligand) is 13.4 nM and the “apparent Kd” value (ligand present: tryptophan, designed as: OFF switch for tryptophan) was found to be 14 nM.

For the sequence “AAAUUACGUAAGAAGGCCAUAGGAACUGAAGCAAGCUCGACGACACAUGAGGAUCACCCAUGUCUGGAGGAUAUUAUGAUAUCU”, the “apparent Kd” value is 10.3 nM under setting [3] and 9.64 nM under setting [4].

As to “GACGGCUCUAAGGAGGAUAUGGGAAUCAGCACAUGAGGAUCACCCAUGUAAAUGCCUCGGCUGAACCAGAAGGCCUUGGUCAGGAC”, the “apparent Kd” value runs as follows: under setting [3], 380 nM; under setting [4], 269 nM.

In the case of “ACUAGUAGGCAAGGAUAUGGCCUCAUAAGAUAGCCAGAAGGUGCUACGGACAUGAGGAUCACCCAUGUGCAGCUCGUACGGUGG”, the “apparent Kd” value is, setting by setting: under setting [3], 367 nM; under setting [4], 155 nM.

Take “GUCGAAUCCUGAGGAUAUUCAGUGAUGGCUCAGACAUGAGGAUCACCCAUGUUACUCAGUGAGCGGAAGAAGGCAGCCUUCGGG”: the “apparent Kd” value is, setting by setting: under setting [3], 163 nM; under setting [4], 131 nM.

“UACCGAGGGACAGGAUAUUGAGCAUGCCUCGCCCAAGAAGGGUCUUCUGGAGUGACUUAUAACAUGAGGAUCACCCAUGUGAUC”: the “apparent Kd” value came to 410 nM under setting [1] and 262 nM under setting [2].

For the sequence “UACCUUAUUGUUAGGAUAUGCAGAUACAAAGGUGAGCAGAAGGAACAUGAGGAUCACCCAUGUAAAAUAAUAAA”, the “apparent Kd” value came to 16.6 nM under setting [1] and 48 nM under setting [2].

For “UAUUAACAAGGAUAUACAUGAGGAUCACCCAUGUGAAACUAUUUUAUAAUAACAACAAGUAGAAGGAGUUAAAA”, the “apparent Kd” value was found to be 13.2 nM under setting [1] and 10.8 nM under setting [2].

Turning to “ACACCACAGCAGAAGGGUACAUUCUCCACGCGUACAGGAUAUGCGGACUCGGCGUCUCUGACAUGAGGAUCACCCAUGUUUUCU”, the “apparent Kd” value reads like this: under setting [3], 85.9 nM; under setting [4], 29.1 nM.

For “AUCUAACAUGAGGAUCACCCAUGUCAGGAUAUUGCAGCCGUAGUAGGUCUAGUUUGUGCAAGAAGGGACAUCUC”, the “apparent Kd” value came to 9.55 nM under setting [1] and 22.5 nM under setting [2].

Take “AGAUAAUCUUGGGAUUUCGUACAUGAGGAUCACCCAUGUCCAGAGGAUAUGCAUAGACAGGCAUCGCAGAAGGCUGGUGAACAG”: the “apparent Kd” value worked out at 35.4 nM under setting [3] and 27.6 nM under setting [4].

Consider “CUAUCACAUGAGGAUCACCCAUGUAUGAUAAUCAUAGGAUAUAGUGCCAGCCAUAAUUUACUAGAAGGAUGUUUCU”, for which the “apparent Kd” value was 11.7 nM under setting [3] and 10.1 nM under setting [4].

In the case of “AGCCCUCAAUCAGGAUAUGUGUGCAUCUAUUGACUUCUAACUAGACAUGAGGAUCACCCAUGUGAACAGAAGGGAUUGUAAUCA”, the “apparent Kd” value is, setting by setting: under setting [1], 19.9 nM; under setting [2], 19.6 nM.

As to “AAAAUACAUGAGGAUCACCCAUGUGCUUUCUAUUCAGGAUAUGGUGGUACAGUGGACAUACCAGAAGGGAAUGAAA”, the “apparent Kd” value under setting [3] was 11.1 nM and the “apparent Kd” value under setting [4] was determined as 8.34 nM.

“CUCGCUAAAGUAGGAUAUACACAGACAUGAGGAUCACCCAUGUAACGAUGAACCCUUAUUAGAUGGUAGAAGGACUCAAGGCCG”: the “apparent Kd” value under setting [1] worked out at 13.1 nM.
